In ChEMBL document CHEMBL4334455, “Synthesis of Usnic Acid Derivatives and Evaluation of Their Antiproliferative Activity against Cancer Cells” (J Nat Prod, 2019):
Calls of active or inactive are those of the source. The calls are words filed in the database; no cut-off is given here.

Experiments:
MCF7 [1] = assay: Antiproliferative activity against human MCF7 cells assessed as reduction in cell viability after 24 hrs by MTT assay; type: functional, cell-based; settings: MCF7, 24 h
How it was run: (§1)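 Cells seeded at 4 × 10³/well for 24 h runs and for PC-3, or 2 × 10³/well for MCF-7 and HeLa 48 h runs, and attached overnight. Medium replaced with compound-containing medium for 24 or 48 h. MTT (4 mg mL⁻¹) added for the final 3 h, formazan dissolved in DMSO, absorbance read at 570 nm (reference 660 nm). IC₅₀ calculated from at least three independent experiments in duplicate, mean ± SE.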

HeLa [2] = assay: Antiproliferative activity against human HeLa cells assessed as reduction in cell viability after 24 hrs by MTT assay; type: functional, cell-based; how it was run: as §1
HeLa [3] = assay: Antiproliferative activity against human HeLa cells assessed as reduction in cell viability after 48 hrs by MTT assay; type: functional, cell-based; settings: Homo sapiens, HeLa, 48 h; how it was run: as §1
PC-3 [4] = assay: Antiproliferative activity against human PC3 cells assessed as reduction in cell viability after 24 hrs by MTT assay; type: functional, cell-based; settings: PC-3, 24 h; how it was run: as §1
PC-3 [5] = assay: Antiproliferative activity against human PC3 cells assessed as reduction in cell viability after 48 hrs by MTT assay; type: functional, cell-based; settings: PC-3, 48 h; how it was run: as §1
[6] = Cytotoxicity against human HDFa cells assessed as reduction in cell viability after 24 hrs by MTT assay; type: cell-based; how it was run: as §1
[7] = Cytotoxicity against human HDFa cells assessed as reduction in cell viability after 48 hrs by MTT assay; type: cell-based; how it was run: as §1
MCF7 [8] = assay: Induction of cell cycle arrest in human MCF7 cells assessed as accumulation of cells at S phase at 8.7 uM after 24 hrs by Propidium iodide staining based flow cytometric analysis (reference value: 23.75 +/- 1.87%); type: functional
MCF7 [9] = assay: Induction of cell cycle arrest in human MCF7 cells assessed as accumulation of cells at G2/M phase at 2.9 uM after 24 hrs by Propidium iodide staining based flow cytometric analysis (reference value: 27 +/- 2.97%); type: functional
MCF7 [10] = assay: Induction of cell cycle arrest in human MCF7 cells assessed as accumulation of cells at G2/M phase at 8.7 uM after 24 hrs by Propidium iodide staining based flow cytometric analysis (reference value: 27 +/- 2.97%); type: functional
HeLa [11] = assay: Cell cycle arrest in human HeLa cells assessed as reduction in cell population at S phase at 2.9 to 8.7 uM after 24 hrs by propidium iodide staining based flow cytometric analysis; type: functional
HeLa [12] = assay: Cell cycle arrest in human HeLa cells assessed as reduction in cell population at G2/M phase at 2.9 to 8.7 uM after 24 hrs by propidium iodide staining based flow cytometric analysis; type: functional
MCF7 [13] = assay: Anticlonogenic activity against human MCF7 cells assessed as reduction in colony formation at 2.9 to 11.6 uM incubated for 24 hrs followed by recovery period of 2 weeks by culturing cells in drug-free medium by crystal violet staining based assay; type: functional, cell-based
How it was run: (§2)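 Cells (1 × 10⁶) plated, after 24 h given fresh medium with derivative at 1, 2, 3 or 4 μg mL⁻¹ for 24 h; then trypsinized, counted, 8 × 10² replated into two plates in compound-free medium. After 2 weeks fixed with 6.0% glutaraldehyde, stained with 0.5% crystal violet; colonies of ≥50 cells counted. Mean ± SE of three experiments in duplicate.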

PC-3 [14] = assay: Anticlonogenic activity against human PC3 cells assessed as reduction in colony formation at 2.9 to 11.6 uM incubated for 24 hrs followed by recovery period of 2 weeks by culturing cells in drug-free medium by crystal violet staining based assay; type: functional, cell-based; how it was run: as §2
MCF7 [15] = assay: Anticlonogenic activity against human MCF7 cells assessed as proportion of colony forming cells at 11.6 uM incubated for 24 hrs followed by recovery period of 2 weeks by culturing cells in drug-free medium by crystal violet staining based assay relative to control; type: functional; how it was run: as §2
HeLa [16] = assay: Anticlonogenic activity against human HeLa cells assessed as proportion of colony forming cells at 11.6 uM incubated for 24 hrs followed by recovery period of 2 weeks by culturing cells in drug-free medium by crystal violet staining based assay relative to control; type: functional; how it was run: as §2
PC-3 [17] = assay: Anticlonogenic activity against human PC3 cells assessed as proportion of colony forming cells at 11.6 uM incubated for 24 hrs followed by recovery period of 2 weeks by culturing cells in drug-free medium by crystal violet staining based assay relative to control; type: functional; how it was run: as §2
MCF7 [18] = assay: Induction of apoptosis in human MCF7 cell at 8.7 uM after 48 hrs by Annexin-V/7-AAD staining based flow cytometric analysis relative to control; type: functional
How it was run: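 MCF-7 cells treated 48 h, stained with annexin V and 7-AAD (Muse annexin V and dead cell kit), and apoptotic and necrotic fractions counted by flow cytometry. Mean ± SE of three independent experiments; ANOVA with Bonferroni post hoc test.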

MCF7 [19] = assay: Induction of apoptosis in human MCF7 cells assessed as increase in cleaved PARP level at 2.9 uM after 24 hrs by immunoblot analysis relative to control; type: functional
How it was run: (§3)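 Proteins run on SDS-PAGE, transferred to PVDF, blocked in 5% milk/PBS, primary antibody overnight at 4 °C (cleaved PARP, Bax, Bcl-2), secondary 1 h at room temperature. Reprobed for β-actin; densitometry corrected for loading.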

MCF7 [20] = assay: Induction of apoptosis in human MCF7 cells assessed as increase in cleaved PARP level at 8.7 uM after 24 hrs by immunoblot analysis relative to control; type: functional; how it was run: as §3
MCF7 [21] = assay: Induction of apoptosis in human MCF7 cells assessed as increase in Bax level at 8.7 uM after 24 hrs by immunoblot analysis relative to control; type: functional; how it was run: as §3
MCF7 [22] = assay: Induction of apoptosis in human MCF7 cells assessed as reduction in Bcl-2 expression at 8.7 uM after 24 hrs by immunoblot analysis relative to control; type: functional; how it was run: as §3
MCF7 [23] = assay: Induction of cytoplasmic vacuolization in human MCF7 cells at 8.7 uM after 24 to 48 hrs by TEM analysis; type: functional, cell-based
How it was run: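 MCF-7 cells (2 × 10⁵) attached overnight, then exposed to 8.7 μM derivative or DMSO for 24 or 48 h at 37 °C. Fixed in ice-cold 2.5% fixative; ultrathin 45 nm sections stained with uranyl acetate and lead citrate, imaged by TEM at 1650×.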

MCF7 [24] = assay: Induction of vacuolization in human MCF7 cells assessed as increase in LAMP1 expression at 2.9 uM by Western blot analysis relative to control; type: functional
MCF7 [25] = assay: Induction of vacuolization in human MCF7 cells assessed as increase in LAMP1 expression at 8.7 uM by Western blot analysis relative to control; type: functional
How it was run: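 Lysates were cleared, run on SDS-PAGE and blotted to PVDF, then probed for LAMP1. Blocking was 5% milk in PBS, primary antibody overnight at 4 °C, secondary 1 h at room temperature. Blots were stripped, reprobed for β-actin, and densitometry was corrected for loading.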

MCF7 [26] = assay: Antiproliferative activity against human MCF7 cells assessed as reduction in cell growth in presence of early autophagy inhibitor, wortmannin by MTT assay; type: functional, cell-based
MCF7 [27] = assay: Antiproliferative activity against human MCF7 cells assessed as reduction in cell viability at 8.7 uM after 24 hrs in presence of 0.5 uM actin dynamics inhibitor, cytochalasin-D by MTT assay; type: functional, cell-based
MCF7 [28] = assay: Antiproliferative activity against human MCF7 cells assessed as reduction in cell viability at 8.7 uM after 24 hrs in presence of 10 uM Na+/H+ exchange inhibitor, amiloride by MTT assay; type: functional, cell-based

| SMILES | IC50 (MCF7 [1]) [µM] | IC50 (HeLa [2]) [µM] | IC50 (HeLa [3]) [µM] | IC50 (PC-3 [4]) [µM] | IC50 (PC-3 [5]) [µM] | IC50 [6] [µM] | IC50 [7] [µM] | Activity (MCF7 [8]) [%] | Activity (MCF7 [9]) [%] | Activity (MCF7 [10]) [%] | Activity (HeLa [11]) | Activity (HeLa [12]) | inhibition (MCF7 [13]) | inhibition (PC-3 [14]) | Activity (MCF7 [15]) [%] | Activity (HeLa [16]) [%] | Activity (PC-3 [17]) [%] | fold change (FC) (MCF7 [18]) | fold change (FC) (MCF7 [19]) | fold change (FC) (MCF7 [20]) | also measured |
| --- | --- | --- | --- | --- | --- | --- | --- | --- | --- | --- | --- | --- | --- | --- | --- | --- | --- | --- | --- | --- | --- |
| CC(=O)c1c(O)c(C)c(O)c2c1OC1=Cc3onc(C)c3C(=O)[C@]12C | 3.2 | 1 | 1 | 3.2 | 3.1 | 9.2 | 3 | 7.25 | 16.4 | 14.65 | Active | Active | Active | Active | <50 | <50 | <50 | 3 | 4.4 | 4.1 | fold change (FC) (MCF7 [21]): 2.1; fold change (FC) (MCF7 [22]): 0.2; Activity (MCF7 [23]): Active; fold change (FC) (MCF7 [24]): 5.3; fold change (FC) (MCF7 [25]): 5.1; inhibition (MCF7 [26]): Active; inhibition (MCF7 [27]): Active; inhibition (MCF7 [28]): Active |
| CC(=O)c1c(O)c(C)c(O)c2c1OC1=Cc3onc(C)c3C(=O)C12C (racemic) | 3.1 | 1 | 1 | 3.4 | 2.8 | > 10 | 5.9 | 8.35 | 16.2 | 14.02 | Active | Active | Active | Active | <50 | <50 | <50 | 3 | 3.6 | 4.5 | fold change (FC) (MCF7 [21]): 1.1; fold change (FC) (MCF7 [22]): 0.3; Activity (MCF7 [23]): Active; fold change (FC) (MCF7 [24]): 1.3; fold change (FC) (MCF7 [25]): 1.8; inhibition (MCF7 [26]): Active; inhibition (MCF7 [27]): Active; inhibition (MCF7 [28]): Active |
